Tested on: MS2 coat protein
Test: apparent Kd, MS2 coat protein; higher = weaker binding; RNA-MaP array; FMN 200 µM where present
Outline: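 On Illumina sequencing-chip clusters, designs were transcribed by stalled E. coli RNA polymerase and titrated with SNAP-549-labelled MS2 coat protein (0.7 or 1.5 nM, doubling to 3 µM), without and then with constant ligand, in 100 mM Tris-HCl pH 7.5, 80 mM KCl, 4 mM MgCl2, BSA, DTT, yeast tRNA and Tween-20. Apparent Kd is the median of filtered per-cluster curve fits to green signal normalised to red-channel RNA signal and control-cluster median Fmax.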

[1] = designed as: OFF switch for flavin mononucleotide, no ligand
[2] = ligand present: flavin mononucleotide, designed as: OFF switch for flavin mononucleotide
[3] = designed as: ON switch for flavin mononucleotide, no ligand
[4] = ligand present: flavin mononucleotide, designed as: ON switch for flavin mononucleotide

Sequence | apparent Kd [1] [µM] | apparent Kd [2] [µM] | apparent Kd [3] [µM] | apparent Kd [4] [µM]
GUGUACUGAGGAUAUACAUGAGGAUCACCCAUGUGAAUAAGAUAGAAUAAGAUAAAGUGUAGAAGGCAGAGUGU | 0.0408 | 0.0354 | – | –
CCGCCCUGGAGAGGAUAUGAUCCGUACUAAAGGUCAGAAGGCUCCGAGUUACAUGAGGAUCACCCAUGUAGGGCGGAAAAUAUG | – | – | 0.0063 | 0.00525
GUCAGCUCGUGAGGAUAUACAUGUGCUGGAGACAGCAUUAAAUAAUUCACAUGAGGAUCACCCAUGUAGAAGGCACGAGCUGAU | 0.0178 | 0.0388 | – | –
AAGAAACAUGAGGAUCACCCAUGUGAGGAUAUGUAAAAGAAAAGAAAAUAAAGAAGAAACAGAAGGCACAAAGG | 0.0402 | 0.0644 | – | –
UGGAUCAUGGGAGGAUAUCCUCAAGAGACAUGAGGAUCACCCAUGUAUUAUAAGCCGAAAGGCAUGGAGAAGGCCCAUGAUCCU | – | – | 0.0503 | 0.019
GGACGGAAAGUGAGGAUAUGCUCUACCUCGGUAGAGCAGAAGGCACAUGAGGAUCACCCAUGUGAUAACUGUUC | 0.0191 | 0.093 | – | –
CUGUCCCAAGGAUAUACAUCAGUCCCAGGGUGCCGCAUAAGACAUGAGGAUCACCCAUGUAGAAGGUGGAGACC | 0.0967 | 0.0926 | – | –
GACAUGAGGAUCACCCAUGUCCCUCCAGAAGGCUGGCGCGCGAAACCUAAAUCAGUUCCGGGCACAGAGGAUAUGGGCGGUUGG | – | – | 0.164 | 0.0343
GGUGCACGCACAGGAUAUCCGGCGACGCUCGUCGGAGAAGGGUGACAUGAGGAUCACCCAUGUACGUGCAACUCAGUUUGAGAG | – | – | 0.0357 | 0.0281
CACGUCUGGAAACGGAGCGGCCAACAUGAGGAUCACCCAUGUGAGGAUAUGCCUACUAAAAGUAGGCAGAAGGCGCAAUUGGCA | 0.0312 | 0.0447 | – | –
UGGUCAUGAUCAGGAUAUUAACAUGGGCUACAUUAAGAAGGGAUAGUGAGAUACGAACUGAACAUGAGGAUCACCCAUGUUGUU | – | – | 0.24 | 0.104
UGUUGUAUUACAGGAUAUCUAGGAUUUUUAUUUAGAGAAGGGUAUUCACAUGAGGAUCACCCAUGUAUAUACGAGGAAGUUGUG | – | – | 0.0402 | 0.0413
GGUAUACUGCAGGAUAUUAGCUGAGAUAUCCGCUGAGAAGGGCAGACAUGAGGAUCACCCAUGUACCGAGUAGU | 0.0319 | 0.0188 | – | –
AUGGACGUCGUAGGAUAUGUAGGAUUCUCCUACAUGAGGAUCACCCAUGUUGACAUGGAGGACGGACAGAAGGACGGUGUCCAU | – | – | 0.0132 | 0.00531
GUAGCAACAUGAGGAUCACCCAUGUAGGAUAUCGCUAUUGUAAUCAUGAAACAUGAUUACAAUAGCGAGAAGGACAUAUGCUAA | 0.00833 | 0.0107 | – | –
AGUGUCAUCGAGAAGGCCUCAUGAACAUGAGGAUCACCCAUGUAAGAUGGGAGGAUAUCGAUGAUACAGCUACGUUUCGUAGCA | – | – | 0.0511 | 0.0319
CCAUACAUGAGGAUCACCCAUGACAUGAGGAUCACCCAUGUGCAGGAUAUACGUGAUAUAAUAUAGUAGAAGGGCAGACCAAAA | 0.0757 | 0.0852 | – | –
GUUGCGUUUGUGAGGAUAUGCUGGUCCUUGGUUCGGCAGAAGGCACAUGAGGAUCACCCAUGUGGUGUCGUUCC | 0.0142 | 0.0224 | – | –
AGUGCGUAUGUGAGGAUAUGCUGGUCCUUGGCUCGGCAGAAGGCACAUGAGGAUCACCCAUGUGGUGUCGUACU | 0.239 | 0.0471 | – | –
CCUCCACAUGAGGAUCACCCAUGUCAGGAUAUCGUGUGUGCGUUUUCGGUCUUUCGCGCGAGAAGGGACGUCUG | 0.0306 | 0.0349 | – | –
GUCAUACAUGAGGAUCACCCAUGUAAGGAUAUGCUAGCGGUCGGAAGAAUGACUGCUAGCAGAAGGUACAUGAU | 0.0641 | 0.121 | – | –
GGAUGACAAAGUCAUCCUUAACGAACAUGAGGAUCACCCAUGUAGGAUAUGGAACUCAAAGAGUUCCAGAAGGACAUGUGCCUU | 0.0337 | 0.213 | – | –
GAAAAGCGAGGAUAUACAUGAGGAUCACCCAUGUGUUGGGUGCGUUGGCUAGUCGUCUGUAGAAGGCGCACAAA | 0.904 | 0.466 | – | –
AAGAAAGUUUACGAGGAUAUGUUCCGCAUAACAUGAGGAUCACCCAUGUGAACAAGAAAGGCGACGCAGAAGGCGUGAGCAAAGA | – | – | 0.359 | 0.0432

Source: the EternaBench riboswitch data
